From ChEMBL document CHEMBL4818983, “Structure-activity relationship and hypoglycemic activity of tricyclic matrines with advantage of treating diabetic nephropathy” (Eur J Med Chem, 2020)

tested on: HepG2; assay: Increase in glucose consumption in human HepG2 cells assessed as Gx/GDMSO ratio at 25 uM by glucose oxidase assay; format: functional
How it was run: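 HepG2 glucose consumption screen. Test compounds at 25 μM, metformin at 5 mM. Activity expressed as ratio of glucose consumption to DMSO-treated cells (Gx/G_DMSO).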

O=S(=O)(c1ccc(C(F)(F)F)cc1)N1C[C@@H]2CCCN3CCC[C@@H]([C@H]23)[C@H]1CCCCO was tested. Which Ratio did it give?
The Ratio was 1.04.

How did the Ratio turn out when CCCC[C@@H]1[C@H]2CCCN3CCC[C@@H](CN1C(=O)Nc1c(C)cccc1C)[C@@H]23 was run?
The Ratio was 1.14.

Which Ratio does the source give for CCCC[C@@H]1[C@H]2CCCN3CCC[C@H](CN1S(=O)(=O)c1cccc(C(F)(F)F)c1)[C@@H]23 here?
Its Ratio is 1.2.

How did the Ratio turn out when COC(=O)CCC[C@@H]1[C@H]2CCCN3CCC[C@H](CN1S(=O)(=O)c1cccc(C(F)(F)F)c1)[C@@H]23 was run?
The Ratio was 1.21.

How did the Ratio turn out when CCCC[C@@H]1[C@H]2CCCN3CCC[C@@H](CN1C(=O)Nc1cccc(C(F)(F)F)c1)[C@@H]23 was run?
The Ratio was 1.

For CCNc1nnc(CCC[C@@H]2[C@H]3CCCN4CCC[C@@H](CN2S(=O)(=O)c2ccc(C)cc2)[C@@H]34)s1, which Ratio is on record?
Its Ratio is 0.79.

Which Ratio does the source give for Nc1nnc(CCC[C@@H]2[C@H]3CCCN4CCC[C@@H](CN2S(=O)(=O)c2cccc(C(F)(F)F)c2)[C@@H]34)o1 here?
The Ratio was 1.34.

Nc1nnc(CCC[C@@H]2[C@H]3CCCN4CCC[C@@H](CN2S(=O)(=O)c2ccc(C(F)(F)F)cc2)[C@@H]34)o1 was tested. Which Ratio did it give?
The Ratio was 1.18.

For O=S(=O)(c1ccccc1C(F)(F)F)N1C[C@H]2CCCN3CCC[C@@H]([C@H]23)[C@H]1CCCCO, which Ratio is on record?
The Ratio was 1.24.

How did the Ratio turn out when CCCC[C@@H]1[C@H]2CCCN3CCC[C@H](CN1S(=O)(=O)c1ccc(C)cc1)[C@@H]23 was run?
Its Ratio is 1.07.

Cc1ccc(S(=O)(=O)N2C[C@@H]3CCCN4CCC[C@@H]([C@H]34)[C@H]2CCCCO)cc1 was tested. Which Ratio did it give?
The Ratio was 1.16.

Which Ratio does the source give for CCCC[C@@H]1[C@H]2CCCN3CCC[C@@H](CN1S(=O)(=O)c1ccc(C)cc1)[C@@H]23 here?
Its Ratio is 1.03.

How did the Ratio turn out when COC(=O)CCC[C@@H]1[C@H]2CCCN3CCC[C@H](CN1S(=O)(=O)c1ccc(C(F)(F)F)cc1)[C@@H]23 was run?
The Ratio was 1.13.

Which Ratio does the source give for Nc1nnc(CCC[C@@H]2[C@H]3CCCN4CCC[C@@H](CN2S(=O)(=O)c2cccc(C(F)(F)F)c2)[C@@H]34)s1 here?
The Ratio was 1.04.

Which Ratio does the source give for CCCC[C@@H]1[C@H]2CCCN3CCC[C@@H](CN1C(=O)Nc1cccc(C)c1)[C@@H]23 here?
The Ratio was 1.32.

CCCC[C@@H]1[C@H]2CCCN3CCC[C@@H](CN1C(=O)Nc1ccc(C)cc1)[C@@H]23 was tested. Which Ratio did it give?
Its Ratio is 1.04.

CN(C)c1nnc(CCC[C@@H]2[C@H]3CCCN4CCC[C@@H](CN2S(=O)(=O)c2cccc(C(F)(F)F)c2)[C@@H]34)s1 was tested. Which Ratio did it give?
The Ratio was 0.97.

For Cc1ccc(S(=O)(=O)N2C[C@@H]3CCCN4CCC[C@@H]([C@H]34)[C@H]2CCCC(=O)O)cc1, which Ratio is on record?
The Ratio was 0.87.

CCCC[C@@H]1[C@H]2CCCN3CCC[C@@H](CN1C(=O)Nc1ccc(C(F)(F)F)cc1)[C@@H]23 was tested. Which Ratio did it give?
Its Ratio is 1.08.

Which Ratio does the source give for Cc1ccc(S(=O)(=O)N2C[C@H]3CCCN4CCC[C@@H]([C@H]34)[C@H]2CCCCO)cc1 here?
The Ratio was 1.12.

Which Ratio does the source give for CNc1nnc(CCC[C@@H]2[C@H]3CCCN4CCC[C@@H](CN2S(=O)(=O)c2cccc(C(F)(F)F)c2)[C@@H]34)s1 here?
The Ratio was 0.86.

O=C(O)CCC[C@@H]1[C@H]2CCCN3CCC[C@H](CN1S(=O)(=O)c1ccccc1C(F)(F)F)[C@@H]23 was tested. Which Ratio did it give?
The Ratio was 1.12.

With CCCC[C@@H]1[C@H]2CCCN3CCC[C@@H](CN1S(=O)(=O)c1ccccc1C(F)(F)F)[C@@H]23 as the molecule, how does the Ratio read?
The Ratio was 1.01.

With O=C(O)CCC[C@@H]1[C@H]2CCCN3CCC[C@H](CN1S(=O)(=O)c1ccc(C(F)(F)F)cc1)[C@@H]23 as the molecule, how does the Ratio read?
The Ratio was 0.99.

CCCC[C@@H]1[C@H]2CCCN3CCC[C@@H](CN1C(=O)Nc1ccc(OC(F)(F)F)cc1)[C@@H]23 was tested. Which Ratio did it give?
Its Ratio is 1.07.

With CC[C@@H]1[C@H]2CCCN3CCC[C@@H](CN1S(=O)(=O)c1ccccc1C(F)(F)F)[C@@H]23 as the molecule, how does the Ratio read?
Its Ratio is 1.26.

Which Ratio does the source give for COC(=O)CCC[C@@H]1[C@H]2CCCN3CCC[C@H](CN1S(=O)(=O)c1ccccc1C(F)(F)F)[C@@H]23 here?
The Ratio was 1.23.
